Data reported in ChEMBL document CHEMBL1799923, “Design, synthesis, and biological activities of closantel analogues: structural promiscuity and its impact on Onchocerca volvulus” (J Med Chem, 2011).
The source made the active and inactive calls.

Experiments:
[1] = test system: Onchocerca ochengi; test: Antiparasitic activity against Onchocerca ochengi assessed as effect on microfilarial mobility at 10 ug/ml measured every 24 hrs for 120 hrs by inverted microscopic analysis; assay type: functional
How it was run: (§1)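 Microfilariae isolated from cattle skin snips; ≥15 per well cocultured on a confluent monkey kidney epithelial feeder layer in RPMI-1640 complete medium (25 mM HEPES, 5% newborn calf serum, pH 7.4) with compound, 37 °C, 5% CO2, 5 days, no medium change. Motility scored by inverted microscope every 24 h. Viability checked at 120 h. Duplicate wells. Active = 100% motility loss versus control.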

[2] = molecular target: T1, Chitinase (Onchocerca volvulus, UniProt Q25615); test: Inhibition of Onchocerca volvulus L3 larvae chitinase using 4-methylumbelliferyl-N,N',N''-beta-chitotrioside as a profluorescent substrate after 10 mins by fluorometric analysis
T1 sequence (Q25615 whole entry): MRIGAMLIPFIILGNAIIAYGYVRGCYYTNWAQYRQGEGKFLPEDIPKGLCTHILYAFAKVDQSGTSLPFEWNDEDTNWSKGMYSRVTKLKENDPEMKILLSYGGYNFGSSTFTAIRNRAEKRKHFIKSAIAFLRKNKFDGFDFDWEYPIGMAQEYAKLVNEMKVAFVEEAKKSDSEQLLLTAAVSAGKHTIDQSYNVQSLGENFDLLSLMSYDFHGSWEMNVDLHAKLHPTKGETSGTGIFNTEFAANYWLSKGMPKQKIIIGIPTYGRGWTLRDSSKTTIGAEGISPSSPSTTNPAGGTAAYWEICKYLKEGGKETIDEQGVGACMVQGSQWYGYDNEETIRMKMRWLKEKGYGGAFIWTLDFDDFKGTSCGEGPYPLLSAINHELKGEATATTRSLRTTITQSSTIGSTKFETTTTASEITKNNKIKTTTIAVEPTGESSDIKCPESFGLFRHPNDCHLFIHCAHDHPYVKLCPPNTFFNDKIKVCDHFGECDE
How it was run: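 OvCHT1 (1.25 units) with 20 μM 4-methylumbelliferyl-N,N',N''-β-chitotrioside in 200 mM NaCl, 20 mM Na3PO4 (pH 6.0), 1.0 mM EDTA and 0.5% DMSO at 37 °C. Screening used 25 μM compound, with a no-compound blank. Fluorescence increase is read over 10 min (ex 350 nm, em 440 nm). Triplicate reactions.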

[3] = test system: Onchocerca ochengi; test: Antiparasitic activity against Onchocerca ochengi assessed as effect on microfilarial mobility at 5 ug/ml measured every 24 hrs for 120 hrs by inverted microscopic analysis; assay type: functional; how it was run: as §1
[4] = test system: Onchocerca volvulus; test: Antiparasitic activity against Onchocerca volvulus assessed as inhibition of L3 to L4 larval molting at 100 uM after 6 days by using inverted microscopic analysis; assay type: functional
How it was run: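 Cryopreserved O. volvulus L3 larvae thawed at 37 °C, washed in NCTC/IMDM (1:1) with glutamine, penicillin and streptomycin, then set at […] worms per well in complete medium with 20% heat-inactivated FCS. Each well received 1.5 × 10^5 normal PBMCs; 10 wells per treatment, with DMSO and medium controls. Incubated at 37 °C in 5% CO2 for 6 days. Molting is scored by inverted microscopy as L4 larvae plus empty L3 casts.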

[5] = test system: Onchocerca volvulus; test: Antiparasitic activity against Onchocerca volvulus assessed as larval toxicity at 100 uM after 6 days by using inverted microscopic analysis; assay type: functional, organism-based
[6] = test system: Onchocerca volvulus; test: Antiparasitic activity against Onchocerca volvulus assessed as inhibition of L3 to L4 larval molting at 50 uM after 6 days by using inverted microscopic analysis; assay type: functional, organism-based
How it was run: (§2)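 Cryopreserved L3 thawed at 37 °C and washed. 5–10 larvae per well in complete medium with 20% heat-inactivated FCS plus 1.5 × 10^5 normal PBMCs. 10 wells per treatment. Compounds tested singly or as a 1:1 pair. DMSO and medium controls included. Incubated at 37 °C, 5% CO2. Molting scored on day 6 by inverted microscope as L4 plus empty L3 cast. Reported as percent molting.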

[7] = test system: HEK-293T; test: Protonophoric activity in human HEK293T cells assessed as mitochondrial membrane depolarization at 50 uM after 10 mins by flow cytometric analysis relative to valinomycin; assay type: functional, cell-based
How it was run: (§3)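 HEK-293T/17 cells were trypsinized and resuspended at 1 × 10^6/mL in PBS. They were exposed to 50 μM compound (valinomycin control 200 nM) for 10 min at 37 °C, then stained with the JC-1 potential probe for 10 min at 37 °C. Cells were washed and analysed by flow cytometry using FL-1 green and FL-2 red channels.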

[8] = test system: Onchocerca volvulus; test: Antiparasitic activity against Onchocerca volvulus assessed as inhibition of L3 to L4 larval molting at 25 uM after 6 days by using inverted microscopic analysis; assay type: functional, organism-based; how it was run: as §2
[9] = test system: HEK-293T; test: Protonophoric activity in human HEK293T cells assessed as mitochondrial membrane depolarization at 50 uM after 10 mins by flow cytometric analysis relative to closantel; assay type: functional, cell-based; how it was run: as §3
[10] = test system: HEK-293T; test: Protonophoric activity in human HEK293T cells assessed as mitochondrial membrane depolarization at 50 uM after 10 mins by flow cytometric analysis; assay type: functional, cell-based; how it was run: as §3
[11] = test system: HEK-293T; test: Protonophoric activity in human HEK293T cells assessed as mitochondrial membrane depolarization at 200 uM after 10 mins by flow cytometric analysis; assay type: functional, cell-based
How it was run: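 HEK-293T/17 cells trypsinized and resuspended at 1 × 10^6 cells/mL in PBS. Compound exposure is 10 min at 37 °C, with valinomycin as the depolarization control. JC-1 is then added for another 10 min at 37 °C. Cells are washed and analysed by flow cytometry in the green (FITC) and red (PE) channels for mitochondrial membrane polarization.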

Structure (SMILES) | motility % at 10 µg/mL [1] [%] | IC50 [2] [nM] | motility % at 5 µg/mL [3] [%] | other results
O=C(Nc1ccc(Cl)cc1)c1cc(Cl)cc(Cl)c1O | 29 | 12400 | 100 | 
Cc1ccc(NC(=O)c2cc(Cl)cc(Cl)c2O)cc1 | 50 |  | 100 | 
O=C(Nc1ccc(Cl)cc1)c1cc(Br)cc(Br)c1O | 35 |  | 100 | 
COc1ccc(NC(=O)c2cc(I)ccc2O)cc1 | 100 |  | 100 | 
O=C(Nc1ccc(Cl)cc1)c1cc(I)cc(I)c1O | 0 | 5800 | 100 | 
Cc1ccc(NC(=O)c2cc(I)ccc2O)cc1 | 21 |  | 50 | 
CC(C)c1cc(C(=O)Nc2ccc(Cl)cc2)c(O)c(C(C)C)c1 | 100 |  | 100 | inhibition [4]: Active; Activity [5]: inactive; inhibition [6]: inactive; Activity [7]: Active; inhibition [8]: inactive; Activity [9]: Active
O=C(Nc1ccc(I)cc1)c1cc(I)cc(I)c1O | 100 | 630 | 100 | inhibition [4]: Active; Activity [5]: inactive; inhibition [6]: inactive; inhibition [8]: inactive; Activity [10]: inactive
Cc1ccc(NC(=O)c2cc(C(C)C)cc(C(C)C)c2O)cc1 | 25 |  | 50 | 
Cc1ccc(NC(=O)c2cc(Br)cc(Br)c2O)cc1 | 100 |  | 100 | 
O=C(Nc1ccccc1)c1cc(Br)cc(Br)c1O [METABROMSALAN] | 50 |  | 100 | 
O=C(Nc1ccccc1)c1cc(I)ccc1O | 25 |  | 100 | 
CC(C)[C@@H]1NC(=O)[C@H](C)OC(=O)[C@@H](C(C)C)NC(=O)[C@@H](C(C)C)OC(=O)[C@H](C(C)C)NC(=O)[C@H](C)OC(=O)[C@@H](C(C)C)NC(=O)[C@@H](C(C)C)OC(=O)[C@H](C(C)C)NC(=O)[C@H](C)OC(=O)[C@@H](C(C)C)NC(=O)[C@@H](C(C)C)OC1=O |  |  |  | Activity [11]: Active
COc1ccc(NC(=O)c2cc(Cl)cc(Cl)c2O)cc1 | 50 |  | 100 | 
COc1ccc(NC(=O)c2cc(C(C)C)cc(C(C)C)c2O)cc1 | 25 |  | 50 | 
COc1ccc(NC(=O)c2cc(I)cc(I)c2O)cc1 | 100 | 8700 | 100 | 
O=C(Nc1ccc(F)cc1)c1cc(I)cc(I)c1O | 100 | 880 | 100 | 
CC(C)c1ccc(NC(=O)c2cc(I)cc(I)c2O)cc1 | 100 | 1600 | 100 | 
CC(C)c1cc(C(=O)Nc2ccccc2)c(O)c(C(C)C)c1 | 50 |  | 100 | 
O=C(Nc1ccccc1)c1cc(Cl)cc(Cl)c1O | 25 |  | 100 | 
O=C(Nc1ccc(Cl)cc1)c1cc(I)ccc1O | 100 |  | 100 | 
O=C(Nc1ccc(Br)cc1)c1cc(I)cc(I)c1O | 100 | 680 | 100 | 
Cc1cc(C(C#N)c2ccc(Cl)cc2)c(Cl)cc1NC(=O)c1cc(I)cc(I)c1O (stereo not given) [CLOSANTEL] | 0 | 1600 | 100 | inhibition at 100 µM ([4]; 144 h): 97.6%; Activity [5]: inactive; Ki [2]: 468 nM
Cc1ccc(NC(=O)c2cc(I)cc(I)c2O)cc1 | 100 | 1700 | 100 | 
COc1ccc(NC(=O)c2cc(Br)cc(Br)c2O)cc1 | 50 | 5500 | 100 | 
O=C(Nc1ccccc1)c1cc(I)cc(I)c1O | 100 |  | 100 | 
